Consider 97 compounds from ChEMBL document CHEMBL4513216, “Probing the Open Global Health Chemical Diversity Library for Multistage-Active Starting Points for Next-Generation Antimalarials” (ACS Infect Dis, 2020).

The series in a line: Toxicity liver stage against HepG2, at 10uM. The series is classed as cell-based. Set-up: test concentration 10 uM, cell line HepG2-A16-CD81EGFP. To be noted: human, HepG2-A16-CD81EGFP cells; read-out: INHIBITION
The method, boiled down:
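Uninfected HepG2-A16-CD81EGFP cells, 3 × 10^3 per well, 1536-well, plated on prespotted compound at 10 μM final, parasite-free screening media added to match infected plates; puromycin 10 μM positive, DMSO 0.5% negative; run in parallel with 48 h PbLuc assay at 37 °C, 5% CO2; viability by CellTiter-Glo luminescence, normalized to controls.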
In the case of `CN(CCC#N)C(=O)CN(C1CC1)C1CCc2ccccc21` (configuration not stated), the cytotoxicity at 10 µM was -4.74%.

On to `COc1cc(CN2CCCC23CCN(c2ccccn2)CC3)ccc1F`, for which the cytotoxicity at 10 µM is -11.5%.

For `CS(=O)(=O)CCN(Cc1cccc(O)c1)C1CCC(O)CC1` (configuration not stated), the cytotoxicity at 10 µM amounted to 5.38%.

For `CN(C)c1ncccc1CNC(=O)c1csc(Br)c1`, the cytotoxicity at 10 µM is -1.35%.

As to `COc1cccc(S(=O)(=O)NC(=O)CCC2CCCC2)c1`, the cytotoxicity at 10 µM was determined as 0.428%.

In the case of `COCC1CN(C(=O)N2CCCC2)Cc2cnn(CC3CCCC3)c21` (configuration not stated), the cytotoxicity at 10 µM was found to be 9.23%.

As to `CSCCC(Nc1nc(C)cc(C)n1)C(=O)NC(C)(C)CO` (configuration not stated), the cytotoxicity at 10 µM is -5.15%.

`COCC(=O)NCc1ccc(-c2ccccc2C(=O)O)cn1`: the cytotoxicity at 10 µM is -1.53%.

On to `COc1ccc(C2c3c(N)nc(SC)nc3N=C3CCCC(=O)C32)cc1` (configuration not stated), for which the cytotoxicity at 10 µM was -18.7%.

In the case of `CC1c2ncc(CNC(=O)C3CC3)n2CCN1Cc1ccccn1` (configuration not stated), the cytotoxicity at 10 µM is 8.18%.

On to `CC(C)CNC(=O)c1ccc(NC(=O)NC(C)C)cc1Cl`, for which the cytotoxicity at 10 µM was 5.92%.

Take `CN(C)C(=O)CN1C(=O)CCC12CCN(Cc1cccs1)CC2`: the cytotoxicity at 10 µM was -2.6%.

Take `COCCNC(=O)[C@H]1C[C@@H]2CCN(c3ccncn3)C[C@H]2O1`: the cytotoxicity at 10 µM worked out at 2.4%.

For `COCCCN(CCOC)C(=O)Nc1ccc(Br)cc1`, the cytotoxicity at 10 µM came out at 6.66%.

With `CC(=O)N1Cc2ccccc2C[C@H]1C(=O)N(C)Cc1ccccn1`, the cytotoxicity at 10 µM came out at 6.17%.

Turning to `COc1ccccc1CN1CCC(O)(Cn2ccc3ncccc32)CC1`, the cytotoxicity at 10 µM is -0.692%.

With `CCCc1cc(=O)[nH]c(-n2nc(C3CC3)cc2N)n1`, the cytotoxicity at 10 µM stood at 31.3%.

With `O=S(=O)(NCc1ccnc(-n2ccnc2)c1)c1cncc(Cl)c1`, the cytotoxicity at 10 µM came out at 3.46%.

Consider `c1cncc(NCCNC2CCCNC2)c1` (configuration not stated), for which the cytotoxicity at 10 µM was -4.5%.

For the compound `CCOc1ccccc1OC1CCN(C(=O)c2c[nH]nn2)CC1`, the cytotoxicity at 10 µM was -2.48%.

`Cc1cccnc1CN1CCC(c2nnc(Cn3cccn3)n2C)CC1`: the cytotoxicity at 10 µM is -11.5%.

On to `Cc1cc(N2CCOC(c3ccccn3)C2)nc(N)n1` (configuration not stated), for which the cytotoxicity at 10 µM amounted to 4.4%.

On to `CC(C)N1CCO[C@@H]2CN(C(=O)Cc3cccs3)CC[C@@H]2C1`, for which the cytotoxicity at 10 µM is -120%.

Take `NC(=O)C1CN(c2ccc(F)cc2)CCN1` (configuration not stated): the cytotoxicity at 10 µM was -4.98%.

As to `CN(Cc1cnn(C)c1)C(=O)NC1CCN(c2ncccn2)CC1`, the cytotoxicity at 10 µM is -5.82%.

As for `CCOc1ccnc(NCCc2nc(C)cc(=O)[nH]2)n1`, the cytotoxicity at 10 µM was -6.73%.

As to `CCN(CC)CC1CN(Cc2ccc(C)s2)Cc2nccn2C1` (configuration not stated), the cytotoxicity at 10 µM was determined as 2.32%.

For the compound `O=C(CCn1ccnc1)N1CCC(c2nnc(-c3ccccn3)o2)CC1`, the cytotoxicity at 10 µM was found to be 3.29%.

Consider `CC(C)(C)NC(=O)N1CCN2C(=O)OCC2C1` (configuration not stated), for which the cytotoxicity at 10 µM was -1.96%.

As for `O=C(Cc1ccc2c(c1)OCCO2)N1CCCC(n2cncn2)C1` (configuration not stated), the cytotoxicity at 10 µM was -7.85%.

As for `Cc1ccc2oc(=O)n(CCC(=O)N3CCN(C)C(=O)C3)c2c1`, the cytotoxicity at 10 µM is -15.6%.

For `CCCn1cc(-c2ccnc(NC3CCc4ccccc4C3)n2)c(C)n1` (configuration not stated), the cytotoxicity at 10 µM worked out at 81.3%.

As for `Cc1cc(C)n(CC(=O)N(C)Cc2csc(-c3cccs3)n2)c(=O)n1`, the cytotoxicity at 10 µM was 32.2%.

`O=C(NC[C@]12COC[C@H]1CN(Cc1nccs1)C2)c1cscn1`: the cytotoxicity at 10 µM was -1.11%.

Regarding `CC(=O)N1CCC(C)(c2cc(C(=O)NCC(C)(C)C)nc(C)n2)CC1`, the cytotoxicity at 10 µM was 6.93%.

Regarding `CCn1ccnc1CN1CCN(CC(O)c2ccccc2)CC1` (configuration not stated), the cytotoxicity at 10 µM was -7.41%.

Consider `CN(Cc1noc2c1CCCC2)C(=O)CN1C(=O)COc2ccccc21`, for which the cytotoxicity at 10 µM is -55.1%.

Regarding `c1csc(CN2C[C@@H](n3cccn3)[C@H]3OCCC[C@H]32)c1`, the cytotoxicity at 10 µM amounted to 1.63%.

For `Cc1nc(CNc2ccc(C(=O)NCc3ccco3)cc2C)no1`, the cytotoxicity at 10 µM amounted to 5.38%.

As to `COCCN1CCC(c2nc3ccccc3[nH]2)CC1`, the cytotoxicity at 10 µM came to 0.575%.

Regarding `CN(CC1(O)CCN(c2ccnc3ccncc23)CC1)C(=O)CCN`, the cytotoxicity at 10 µM was -6.86%.

For the compound `CCn1cnnc1C1CCN(C(=O)c2cc(F)ccc2OC)CC1`, the cytotoxicity at 10 µM was -3.35%.

`CN1CCOC(CNC(=O)CCCOc2ccccc2F)C1` (configuration not stated): the cytotoxicity at 10 µM was -3.15%.

Turning to `O=C1NCc2ccc(NC(=O)C3CCCN3c3nccs3)cc21` (configuration not stated), the cytotoxicity at 10 µM is -6.02%.

Turning to `COCC1COCCC12CCN(Cc1nccs1)CC2` (configuration not stated), the cytotoxicity at 10 µM came out at 2.31%.

For `COc1ccc(OC)c(-c2nc(CN(C)Cc3noc(C)n3)c(C)o2)c1`, the cytotoxicity at 10 µM is -3.7%.

As for `OCC1CCCN1c1cc(NCc2cccc3cccnc23)ncn1` (configuration not stated), the cytotoxicity at 10 µM was -15.6%.

In the case of `COc1ccc(-n2cccn2)cc1S(=O)(=O)N1C[C@H](C2CC2)[C@@H](N)C1`, the cytotoxicity at 10 µM is 4.69%.

As for `O=C(NCCOC1CCCC1)c1ccc(-c2ccco2)[nH]c1=O`, the cytotoxicity at 10 µM was -20%.

As to `COc1cc2c(cc1CNC(=O)C(C)n1ccnc1C(C)C)OCCO2` (configuration not stated), the cytotoxicity at 10 µM is -1.3%.

`Cc1nc(C)c(C)c(N2CCC(O)(c3ccc(F)cc3)CC2)n1`: the cytotoxicity at 10 µM was -6.08%.

As for `Cc1cccc(C2CCCN(C(=O)c3ccncc3)C2)n1` (configuration not stated), the cytotoxicity at 10 µM was determined as 2.97%.

As to `C=C(C)Cn1c(=O)nc(N)c2c(-c3ccc(OC)cc3)csc21`, the cytotoxicity at 10 µM is -26%.

In the case of `Cc1ccc(C(C)NC(=O)Cc2c(C)nc3cc(=O)[nH]n3c2C)s1` (configuration not stated), the cytotoxicity at 10 µM is -0.159%.

Take `Cn1cc(C(=O)N[C@@H]2CN(CC3CCOCC3)[C@@H]3CCCO[C@@H]32)cn1`: the cytotoxicity at 10 µM came out at 6.64%.

For `O=C(CC1CC1)NC1CCc2c(ccc(=O)n2CC2CC2)C1` (configuration not stated), the cytotoxicity at 10 µM worked out at 6.34%.

As for `CCN(Cc1noc(C)n1)C(=O)C(c1ccccc1C)N(C)C` (configuration not stated), the cytotoxicity at 10 µM was 1.89%.

`CO[C@H]1CCN(Cc2ccccn2)[C@@H]2CN(Cc3ccco3)C[C@H]12`: the cytotoxicity at 10 µM is -7.76%.

Turning to `Cc1cc2nc(C(C)C)cc(N(C)CC3CCCN(CCO)C3)n2n1` (configuration not stated), the cytotoxicity at 10 µM is 7.52%.

Consider `CO[C@@H]1CC[C@H]2[C@H]1OCCN2C(=O)COc1ccc(F)cc1`, for which the cytotoxicity at 10 µM worked out at 4.42%.

`COCc1cnc2n1CCN(C1CCC1)C2C` (configuration not stated): the cytotoxicity at 10 µM is 4.77%.

For the compound `Cc1ncc(C(=O)N2CCCC(n3cccn3)C2)s1` (configuration not stated), the cytotoxicity at 10 µM was -5.8%.

Consider `CCNc1cc2c(nn1)CCN(C(=O)CCc1c(C)noc1Cl)C2`, for which the cytotoxicity at 10 µM is -3.25%.

With `O=C1CN([C@@H]2CC[C@@H](NS(=O)(=O)c3ccccc3)[C@H]2O)CCN1`, the cytotoxicity at 10 µM amounted to 7.41%.

`c1ccc2c(N3CCOCC3)cnnc2c1`: the cytotoxicity at 10 µM is -6.06%.

Regarding `CCn1nc(C)c2nc(C(C)C)nc(N(C)Cc3ccco3)c21`, the cytotoxicity at 10 µM is 15.6%.

Regarding `CCOc1ccc(Cl)c(C(=O)NC)n1`, the cytotoxicity at 10 µM is -4.63%.

With `CCc1nccn1CC(=O)Nc1cccc(N2CCCC2)c1`, the cytotoxicity at 10 µM came to 17.1%.

`CS(=O)(=O)c1ccc(CN2CCCCC2c2cccc(F)c2)cc1` (configuration not stated): the cytotoxicity at 10 µM was -17.4%.

`O=C1COC2(CCN(Cc3ccncc3)CC2)CN1`: the cytotoxicity at 10 µM is -1.81%.

Take `N#Cc1cccnc1NCc1cccnc1N1CCCCC1`: the cytotoxicity at 10 µM was -48.3%.

As to `c1ccc2sc(N3CCCC(Cn4cncn4)C3)nc2c1` (configuration not stated), the cytotoxicity at 10 µM was -40.1%.

As to `CC(=O)c1ccc(N2CCC3(CCC(=O)N(C4CC4)C3)CC2)nc1`, the cytotoxicity at 10 µM stood at 4.36%.

As to `CC(=O)CN1CCC2(CC1)c1ccccc1[C@@H](N1CCSCC1)[C@@H]2O`, the cytotoxicity at 10 µM is -27.1%.

On to `CS(=O)(=O)N1CCC(Oc2ccc(C(=O)NCC3CCC3)cc2Cl)CC1`, for which the cytotoxicity at 10 µM is 12%.

Regarding `CN1CC=C(c2noc(CCC(=O)N3CCc4ccccc43)n2)CC1`, the cytotoxicity at 10 µM came out at 7.22%.

For the compound `O=c1[nH]nc(CNc2ncc(Br)cn2)[nH]1`, the cytotoxicity at 10 µM was -5.12%.

For `Cc1nc(C(C)C)sc1CNC(=O)CCCN1CCCCC1`, the cytotoxicity at 10 µM was -13.8%.

With `Cc1cnc(N2CCn3cc(CNC(=O)CC4CC4)nc3C2)nc1`, the cytotoxicity at 10 µM was 12.3%.

Regarding `Cc1nc(C2CCN(C(=O)c3ccc(Cl)s3)CC2)cc(=O)[nH]1`, the cytotoxicity at 10 µM was -0.243%.

For `Cc1ccc(CN2CCC3(CC2)CC(NC(=O)c2ccccn2)CO3)o1` (configuration not stated), the cytotoxicity at 10 µM came out at 3.8%.

With `Cn1nc(Br)c2c(NCCS(N)(=O)=O)ncnc21`, the cytotoxicity at 10 µM was determined as 15.8%.

As for `Cc1csc(CN2C[C@@H]3CN(CC4CCOCC4)CCO[C@@H]3C2)n1`, the cytotoxicity at 10 µM was -109%.

Take `O=C(c1ccc(C2CCCN2C(=O)c2ccc[nH]2)s1)N1CCSCC1` (configuration not stated): the cytotoxicity at 10 µM was 3.59%.

In the case of `CN1CCN(S(=O)(=O)NCC2COc3ccccc3C2)CC1` (configuration not stated), the cytotoxicity at 10 µM is -3.33%.

On to `OCCN(Cc1nc(-c2ccc3c(c2)OCO3)no1)CC1CC1`, for which the cytotoxicity at 10 µM worked out at 8.37%.

With `Cc1ccc(CN2C[C@@H]3C[C@H](C(=O)NCC4CC4)N(C)[C@@H]3C2)o1`, the cytotoxicity at 10 µM is -3.63%.

On to `Cc1noc(C)c1CN(C)CC1CC(C2CCCCC2)=NO1` (configuration not stated), for which the cytotoxicity at 10 µM turned out to be 3.72%.

Take `CC(C)OCCCNC(=O)CSc1nnc(OC(C)C)s1`: the cytotoxicity at 10 µM is -5.89%.

Turning to `COC(=O)C1CCN(C(=O)Cn2nc(C)nc2-c2ccccc2)CC1`, the cytotoxicity at 10 µM is -0.159%.

Turning to `O=C(Nc1cc(-n2cccc2)ccc1F)N1CCCC1`, the cytotoxicity at 10 µM was -4.22%.

On to `CCC(CC(=O)NS(=O)(=O)C(C)C)c1ccccc1` (configuration not stated), for which the cytotoxicity at 10 µM was -49.1%.

`O=C(NCC(O)c1ccccc1)Nc1cccs1` (configuration not stated): the cytotoxicity at 10 µM was 8.25%.

Take `Cc1c[nH]nc1C1CCN(C(=O)C2CCC2)CC1`: the cytotoxicity at 10 µM came out at 5.33%.

For `Cc1cc(C(=O)N2CCC(c3nccn3Cc3ccncc3)CC2)no1`, the cytotoxicity at 10 µM was -15.7%.

Take `CCn1c(CC2CCN(C(=O)C3CCOC3)CC2)nn(C)c1=O` (configuration not stated): the cytotoxicity at 10 µM is -18%.

With `Cc1ccc2c(c1)OC(C)CN2C(=O)CCc1cscn1` (configuration not stated), the cytotoxicity at 10 µM was -48.5%.
